High-throughput results: PubChem, several laboratories
Compounds with a hit are over-represented: about 4.5% of the library has one in this group of screens.
RGS4 inh – RGS4 inhibitors, primary screen, cell-based, HEK293 M3R inducible RGS4, calcium flux. Regulator of G-protein signaling 4 (Homo sapiens), P49798. B-score at 10 µM. AID 463165, 2010. 310,000 tested, 0.45% active. Fluo-4 calcium flux; active compounds read high; triggered by carbachol at its EC20;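 active = B-score, a plate-corrected calcium signal, over three deviations above library mean, with baseline fluorescence within five deviations of library mean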;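 note: RGS4 expression induced by doxycycline in cells with stable M3 receptor; B-score is computed from the integrated fluorescence ratio over baseline after carbachol; higher B-score means a larger calcium signal and so more RGS4 inhibition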
Target sequence (P49798 whole entry, looked up): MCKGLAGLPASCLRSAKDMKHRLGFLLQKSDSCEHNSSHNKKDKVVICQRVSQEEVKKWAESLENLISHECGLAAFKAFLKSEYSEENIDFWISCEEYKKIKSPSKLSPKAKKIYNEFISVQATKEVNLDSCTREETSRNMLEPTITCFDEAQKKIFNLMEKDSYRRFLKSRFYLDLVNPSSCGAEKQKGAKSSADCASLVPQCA
MrgX1 PAM – positive allosteric modulators of MrgX1, primary screen, HEK293 cells, Fluo-4 calcium flux. Mas-related G-protein coupled receptor member X1 (Homo sapiens), Q96LB2. FDSS; active compounds read high. B-score at 10 µM. 310,000 tested, 0.63% active;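 active = plate-corrected calcium response at least 3 library SD above typical, normal starting fluorescence, not activating the receptor alone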;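 note: compound read alongside a low EC10 to EC30 dose of BAM8-22 agonist; peak minus trough fluorescence over baseline measured at the second addition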
MrgX1 ag – agonists of human MrgX1 receptor, primary screen, HEK293 cells, Fluo-4 calcium flux; Mas-related G-protein coupled receptor member X1 (Homo sapiens), Q96LB2; Fluo-4 calcium fluorescence, agonist mode; active compounds read high; B-score at 10 µM; 310,000 tested, 0.44% active; AID 588627, 2011;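 active = calcium response B-score plate-corrected fluorescence ratio at least 3 library SD, with starting fluorescence B-score inside 5 SD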
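Test system: HEK293 cells stably expressing human MrgX1 receptor; amount: 15,000 cells per well; doses: compound delivered in addition one of three; times: overnight plating before 1 h dye loading; detection: Fluo-4 NW calcium-flux fluorescence, kinetic read; read-out basis: B-scored fluorescence response ratio; controls: positive and negative controls per plate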
PHOSPHO1 block – PubChem AID 1565. Phosphoethanolamine/phosphocholine phosphatase (Homo sapiens), Q8TCT1. recombinant PHOSPHO1, absorbance phosphatase assay. inhibition, % at 13.3 µM. 290,000 tested, 1.1% active; in the data active = inhibition above about 60%
Target sequence (Q8TCT1 whole entry, looked up): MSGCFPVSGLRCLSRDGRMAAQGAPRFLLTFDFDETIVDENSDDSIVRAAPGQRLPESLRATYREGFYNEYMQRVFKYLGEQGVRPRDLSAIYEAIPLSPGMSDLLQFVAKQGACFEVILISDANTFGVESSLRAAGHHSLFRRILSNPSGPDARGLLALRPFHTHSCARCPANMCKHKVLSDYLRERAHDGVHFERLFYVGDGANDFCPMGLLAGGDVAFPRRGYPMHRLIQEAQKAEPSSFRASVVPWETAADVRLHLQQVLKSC
RGS4 act – RGS4 potentiators or activators, primary screen, cell-based, HEK293 M3R inducible RGS4, calcium flux; carbachol calcium flux Fluo4; active compounds read low; B-score at 10 µM; 310,000 tested, 0.92% active;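 active = B-score of the integrated calcium signal more than 4 SD below the library mean, with starting fluorescence not abnormally high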;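 note: negative B-score means reduced calcium response which marks RGS4 activation or potentiation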
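System – HEK293 FlpIn-TREx cells, stable M3R, doxycycline-inducible RGS4 · Reagent – ECmax carbachol challenge · Times – compound preincubation 20 min at room temperature before agonist · Technique – Fluo4 fluorescence kinetic imaging of calcium · Measure – B score of integrated Fluo4 ratio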
MrgX1 antagonist – antagonists of human MrgX1 receptor, primary screen, HEK293 cells, Fluo-4 calcium flux; BAM8-22 antagonism; active compounds read low; 310,000 tested, 1.3% active; Mas-related G-protein coupled receptor member X1 (Homo sapiens), Q96LB2; B-score at 10 µM;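 active = calcium-response B-score plate-corrected more than 3 library SD below zero, starting fluorescence within 5 deviations, no agonist response on first addition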;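 note: peak minus trough fluorescence over baseline after final BAM8-22 challenge near maximal dose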
The depositor's hits bear a star; i = inactive; . = no result shown.

SMILES | RGS4 inh | MrgX1 PAM | MrgX1 ag | PHOSPHO1 block | RGS4 act | MrgX1 antagonist
COc1ccc(CNC(=O)CN(c2cc(C)cc(C)c2)S(=O)(=O)c2c(C)[nH]c(=O)[nH]c2=O)cc1 | i | i | i | 64* | i | i
C=CCn1c(COc2cc(C)ccc2C(C)C)nnc1SCC(=O)c1c(N)n(C)c(=O)n(C)c1=O | i | i | i | 28 | i | -4.7*
COc1ccc(C(=O)NCc2nnc(SCC(=O)N3CCCC3)o2)cc1OC | i | i | i | -18 | i | i
Cc1nc2sc(C(c3ccccc3)N3CC(C)OC(C)C3)c(O)n2n1 (stereo not drawn) | i | i | i | 8 | i | i
C=Cn1cc[n+](CC(=O)c2ccc(Cl)c(Cl)c2)c1 | i | i | i | 20 | i | i
COc1ccc(NC(=O)N2CCCC(C(=O)NCCc3ccccc3)C2)cc1 (stereo not drawn) | i | i | i | 31 | i | i
O=C(CCCCCNc1nc(=S)[nH]c2ccccc12)NCCc1c[nH]c2ccccc12 | i | i | i | 20 | i | i
CCOC(=O)c1c(NC(=O)C(C)OC(=O)c2ccc(NC(=O)CC#N)cc2)sc2c1CCCC2 (stereo not drawn) | i | i | i | . | i | i
Cc1ccc(CSc2nnc(SCC(=O)N/N=C/c3ccc(C(=O)O)cc3)s2)cc1 | i | i | i | -175 | i | -5.2*
Fc1ccc(NC(=S)NN=C2CCCCCC2)cc1 | i | i | i | 100* | i | i
O=C(NNC(=S)Nc1ccc(F)cc1)c1ccccc1OC(F)F | i | i | i | 88* | i | i
CCC(=O)Nc1cc(NC(=O)CSc2ncc(-c3ccc(F)cc3)n2Cc2ccco2)ccc1C | i | i | i | 72* | i | i
COc1ccc(C(=O)Oc2ccc3ccc(=O)oc3c2)cc1 | i | i | i | 27 | i | i
CC(C)Oc1ccccc1C1NC(=O)CCC1[N+](=O)[O-] (stereo not drawn) | i | i | i | 28 | i | i
Cc1cccn2c(=O)c(C=O)c(Cl)nc12 | i | i | i | 33 | i | i
O=C(CNC(=O)c1ccc(Br)cc1)OCc1cc([N+](=O)[O-])cc2c1OCOC2 | i | i | i | 68* | i | i
Nc1cc(N)c(OCC(F)(F)F)cc1OCC(F)(F)F | 6.7* | i | i | 16 | i | i
Cc1ccc(C(=O)Nc2c(N)nc(SCC(=O)Nc3cc(C)on3)[nH]c2=O)cc1 | i | i | i | 10 | i | -6.4*
CC(=O)Nc1ccc(OC(=O)N2CCCC2)cc1 | i | i | i | 25 | i | i
Cc1c(Cl)cccc1NC(=S)NC1CCN(C(C)C)CC1 | i | i | i | 28 | i | i
Cc1cccc2[nH]c3c(=O)n(CCN4CCNCC4)cnc3c12 | i | i | i | 23 | i | i
O=C(N/N=C/c1ccc([N+](=O)[O-])s1)c1ccccc1Br | i | i | i | 41 | i | -5.3*
CCN(CC)CCOC(=O)c1ccc(NC(=O)C2(c3ccccc3)CCCC2)cc1 | i | i | i | 34 | -7.4* | i
O=C(Cn1nnc(-c2cccs2)n1)NCc1ccco1 | i | i | i | 64* | i | i
O=C(NC(=S)NNC(=O)c1ccccc1O)c1ccco1 | i | i | 30* | 16 | i | i
SMILES | RGS4 inh | MrgX1 PAM | MrgX1 ag | PHOSPHO1 block | RGS4 act | MrgX1 antagonist
CC1OC(OC2C(OC3C(O[C@H]4CC[C@]5(C)C6C=C[C@]78OC[C@@]9(CC[C@@H](C)[C@H](C)C97)[C@H](O)C[C@@]8(C)[C@]6(C)CC[C@H]5C4(C)C)OC(C)C(O)C3O)OC(CO)C(O)C2O)C(O)C(O)C1O (stereo partly drawn) | i | . | . | 18 | -7.4* | .
NC(N)=NC(=S)Nc1ccc(Cl)cc1 | i | i | i | 51 | i | i
COc1ccccc1-n1c(CNC(=O)COc2ccccc2)n[nH]c1=S | i | i | i | 82* | i | i
CCC12CCCN3CCC4(C(=C(C(=O)OC)C1)Nc1ccccc14)C32 (stereo not drawn) | i | . | . | 99* | i | .
CCOC(=O)NN1C(=O)c2ccccc2NC1c1ccccc1F (stereo not drawn) | i | i | i | -12 | i | i
COc1ccc(C2CC(c3ccc(Cl)cc3Cl)n3nc(N)nc3N2)cc1 (stereo not drawn) | i | i | i | -1 | i | i
Cc1nn(CC(=O)Nc2cccnc2)c(=O)c2ccccc12 | i | i | i | 63* | i | i
CCOc1ccccc1NC(=O)C1=C(C)NC(=O)NC1c1cccc(OC)c1OC (stereo not drawn) | i | i | i | 62* | i | i
COc1ccc(NCc2ccc(OC)c(Cn3ccnc3)c2)c(OC)c1 | i | i | i | . | i | i
N#C/C(=C\c1ccc2c(c1)OCO2)C(N)=S | i | 7.5* | i | 17 | i | i
C/C(=N/OC(=O)c1c(-c2c(Cl)cccc2Cl)noc1C)c1cnccn1 | i | i | i | 10 | i | i
O=C(/C=C/c1ccc(Cl)cc1)NC1CC2CCC1C2 (stereo not drawn) | i | 7.2* | i | 42 | i | i
COc1ccccc1NC(=O)c1cc2ccccc2o/c1=N\O | 11* | i | i | 14 | i | i
COC(=O)CNC(=O)/C=C/c1ccc(OC)cc1 | i | i | i | -10 | i | i
CCN(CC)CCNC(=O)c1ccc(NC(=O)Cc2ccccc2F)cc1 | i | i | i | 16 | i | i
Cc1cccc(CSC(Nc2ccc(F)cc2)=C(C#N)C#N)c1 | i | i | i | -2 | i | -6.6*
CCOC(=O)c1c(C)[nH]c(C(=O)OCc2ccccc2)c1C | i | i | i | 18 | i | i
Cc1ccc(NC(=O)c2c(C)nc3sc(C(=O)NC4CCCC4)c(N)c3c2-c2ccco2)c(C)c1 | i | i | i | -8 | i | i
